The source of these data is ChEMBL document CHEMBL4402611, “Phenyl(thio)phosphon(amid)ate Benzenesulfonamides as Potent and Selective Inhibitors of Human Carbonic Anhydrases II and VII Counteract Allodynia in a Mouse Model of Oxaliplatin-Induced Neuropathy” (J Med Chem, 2020).

Calls of active or inactive are those of the source.

One series deals with Carbonic anhydrase 12 (Homo sapiens, UniProt O43570). The experiment in a line: Inhibition of human recombinant carbonic anhydrase 12 preincubated with enzyme for 1 hr prior to testing by phenol red-based stopped-flow CO2 hydration assay.
Series [1] deals with Mus musculus. The experiment in a line: Antinociceptive activity in CD-1 albino mouse model of oxaliplatin-induced neuropathic pain assessed as decrease in pain-related behaviour measured as licking latency at 50 mg/kg, po treated on day 15 post oxaliplatin treatment and measured after 15 to 45 mins post dose by cold plate test. The format is functional, organism-based. In short, it runs like this:
(§1)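 Male CD-1 mice (22–25 g) given oxaliplatin 2.4 mg kg–1 i.p. in 5% glucose on days 1–2, 5–9 and 12–14 (10 injections). On day 15, compounds were suspended in 1% CMC and given once orally. Cold plate held at 4 °C; latency to first hind-paw licking recorded, 30 s cutoff. Readings taken before dosing and at 15, 30, 45 and 60 min after. 12 mice per group over two sets, observers blinded.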

The next series has as its target Carbonic anhydrase 7 (Homo sapiens, UniProt P43166). In words: Inhibition of human recombinant carbonic anhydrase 7 preincubated with enzyme for 1 hr prior to testing by phenol red-based stopped-flow CO2 hydration assay.
The target in series [2] is Carbonic anhydrase 5B, mitochondrial (Homo sapiens, UniProt Q9Y2D0). The experiment in a line: Inhibition of human recombinant carbonic anhydrase 5B preincubated with enzyme for 1 hr prior to testing by phenol red-based stopped-flow CO2 hydration assay.
For a further series, the target named is Carbonic anhydrase 2 (Homo sapiens, UniProt P00918). The experiment in a line: Inhibition of human recombinant carbonic anhydrase 2 preincubated with enzyme for 1 hr prior to testing by phenol red-based stopped-flow CO2 hydration assay.
The target of a further series is Carbonic anhydrase 1 (Homo sapiens, UniProt P00915). In words: Inhibition of human recombinant carbonic anhydrase 1 preincubated with enzyme for 1 hr prior to testing by phenol red-based stopped-flow CO2 hydration assay.
Series [3] has as its target Carbonic anhydrase 5A, mitochondrial (Homo sapiens, UniProt P35218). In words: Inhibition of human recombinant carbonic anhydrase 5A preincubated with enzyme for 1 hr prior to testing by phenol red-based stopped-flow CO2 hydration assay.
A further series deals with Carbonic anhydrase 4 (Homo sapiens, UniProt P22748). In words: Inhibition of human recombinant carbonic anhydrase 4 preincubated with enzyme for 1 hr prior to testing by phenol red-based stopped-flow CO2 hydration assay.
Another series addresses Carbonic anhydrase 9 (Homo sapiens, UniProt Q16790). The experiment in a line: Inhibition of human recombinant carbonic anhydrase 9 preincubated with enzyme for 1 hr prior to testing by phenol red-based stopped-flow CO2 hydration assay. The format is single protein.
A short description of series [4]: Stability of compound in aqueous HCl solution at pH 2 measured up to 120 mins by LC-MS/MS analysis. The format is physicochemical. The following applies: buffer, pH 2, 2 h. An outline of the steps:
(§2)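 Analyte (1 μM final) incubated at 37 °C in PBS, 10 mM HCl (pH 2) or human plasma. Sampling at 0, 30, 60 and 120 min, each in triplicate. Samples were quenched with acetonitrile containing verapamil internal standard, centrifuged and diluted. Read-out was LC–MS/MS with positive ESI and MRM on a PFP column.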

The test system of series [5] is Mus musculus. In words: Antinociceptive activity in orally dosed CD-1 albino mouse model of oxaliplatin-induced neuropathic pain assessed as decrease in pain-related behaviour measured as licking latency treated on day 15 post oxaliplatin treatment and measured upto 45 mins post dose by cold plate test. Type of series: functional, organism-based. An outline of the steps:
as §1

Series [6] in a line: Stability of compound in human plasma measured up to 120 mins by LC-MS/MS analysis. The following applies: 2 h. Type of series: ADME, cell-free. In short, it runs like this:
as §2

A short description of series [7]: Stability of compound in PBS buffer measured up to 120 mins by LC-MS/MS analysis. The format is physicochemical. The following applies: 2 h. In short, it runs like this:
as §2

Series [8] relates to Mus musculus. The experiment in a line: Antinociceptive activity in CD-1 albino mouse model of oxaliplatin-induced neuropathic pain assessed as decrease in pain-related behaviour measured as licking latency at 10 to 100 mg/kg, po treated on day 15 post oxaliplatin treatment and measured after 15 to 30 mins post dose by cold plate test. Type of series: functional, organism-based. An outline of the steps:
as §1

Series [9] is described as follows: Solubility of compound in water. The format is physicochemical. To be noted: buffer.

Sequence of Carbonic anhydrase 4 (P22748 whole entry): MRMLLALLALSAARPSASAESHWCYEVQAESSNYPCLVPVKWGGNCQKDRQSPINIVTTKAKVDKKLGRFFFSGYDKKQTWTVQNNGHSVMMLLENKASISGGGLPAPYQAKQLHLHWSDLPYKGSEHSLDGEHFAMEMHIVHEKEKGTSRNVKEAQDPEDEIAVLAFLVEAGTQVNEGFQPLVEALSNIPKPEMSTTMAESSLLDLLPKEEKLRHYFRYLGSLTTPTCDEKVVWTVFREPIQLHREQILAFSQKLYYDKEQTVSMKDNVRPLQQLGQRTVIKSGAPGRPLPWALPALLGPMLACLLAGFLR
Sequence of Carbonic anhydrase 5B, mitochondrial (Q9Y2D0 whole entry): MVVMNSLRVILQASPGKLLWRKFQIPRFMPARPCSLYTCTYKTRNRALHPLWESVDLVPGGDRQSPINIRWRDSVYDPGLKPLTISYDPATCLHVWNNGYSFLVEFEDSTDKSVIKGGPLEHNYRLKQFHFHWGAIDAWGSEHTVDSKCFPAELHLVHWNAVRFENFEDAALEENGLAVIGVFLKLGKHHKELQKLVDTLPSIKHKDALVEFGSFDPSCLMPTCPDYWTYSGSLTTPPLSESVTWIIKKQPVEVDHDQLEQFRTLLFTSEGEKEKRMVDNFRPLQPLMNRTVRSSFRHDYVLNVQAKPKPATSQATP
Sequence of Carbonic anhydrase 1 (P00915 whole entry): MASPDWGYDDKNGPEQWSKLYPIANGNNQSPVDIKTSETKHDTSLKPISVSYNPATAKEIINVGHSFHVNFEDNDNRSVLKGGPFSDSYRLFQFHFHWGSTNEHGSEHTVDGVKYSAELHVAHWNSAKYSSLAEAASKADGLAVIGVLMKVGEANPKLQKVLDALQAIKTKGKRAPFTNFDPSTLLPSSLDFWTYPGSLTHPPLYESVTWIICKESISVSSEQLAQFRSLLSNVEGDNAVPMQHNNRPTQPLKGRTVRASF
Sequence of Carbonic anhydrase 5A, mitochondrial (P35218 whole entry): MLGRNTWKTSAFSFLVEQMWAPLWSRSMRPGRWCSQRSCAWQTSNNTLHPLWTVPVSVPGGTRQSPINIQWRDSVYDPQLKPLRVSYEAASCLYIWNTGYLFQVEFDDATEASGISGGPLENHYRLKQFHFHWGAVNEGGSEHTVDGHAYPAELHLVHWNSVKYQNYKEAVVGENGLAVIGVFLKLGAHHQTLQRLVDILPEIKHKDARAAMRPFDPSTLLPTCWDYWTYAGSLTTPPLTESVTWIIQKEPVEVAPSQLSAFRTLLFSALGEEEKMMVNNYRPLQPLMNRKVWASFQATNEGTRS
Sequence of Carbonic anhydrase 7 (P43166 whole entry): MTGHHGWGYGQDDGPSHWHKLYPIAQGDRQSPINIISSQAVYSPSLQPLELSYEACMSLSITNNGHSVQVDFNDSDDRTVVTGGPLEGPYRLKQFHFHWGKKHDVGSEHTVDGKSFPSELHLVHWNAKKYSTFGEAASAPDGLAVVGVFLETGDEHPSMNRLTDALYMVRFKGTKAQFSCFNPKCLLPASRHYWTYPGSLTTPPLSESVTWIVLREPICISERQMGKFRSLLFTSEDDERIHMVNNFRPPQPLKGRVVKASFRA
Sequence of Carbonic anhydrase 12 (O43570 whole entry): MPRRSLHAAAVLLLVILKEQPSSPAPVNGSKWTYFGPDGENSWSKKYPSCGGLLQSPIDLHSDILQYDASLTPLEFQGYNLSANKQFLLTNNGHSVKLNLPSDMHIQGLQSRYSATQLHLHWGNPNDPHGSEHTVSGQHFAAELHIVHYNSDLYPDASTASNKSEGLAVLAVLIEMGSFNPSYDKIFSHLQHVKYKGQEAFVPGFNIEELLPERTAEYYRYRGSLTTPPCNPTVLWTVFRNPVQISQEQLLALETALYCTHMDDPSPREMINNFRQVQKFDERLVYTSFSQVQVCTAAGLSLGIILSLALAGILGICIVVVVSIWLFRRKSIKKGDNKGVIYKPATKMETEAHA

As to `C#CCO[P@@](=O)(Oc1ccc(S(N)(=O)=O)cc1)c1ccccc1`, the Ki (as a rule, the dissociation constant of the complex between target and ligand, obtained from inhibition or displacement) at Carbonic anhydrase 12 was found to be 49.2 nM; on Carbonic anhydrase 7, 71.3 nM; in series [2] it was 66.1 nM; on Carbonic anhydrase 2, 56.4 nM; on Carbonic anhydrase 1, 365 nM; in [3], 66.5 nM. Moreover, the Ki at Carbonic anhydrase 4 stood at 1980 nM. Further, the outcome in the series with Mus musculus [1] was inactive.

For the molecule `NS(=O)(=O)c1ccc(OP(=O)(O)c2ccccc2)cc1`, the inhibition constant (Ki) on Carbonic anhydrase 12 was found to be 30.8 nM; at Carbonic anhydrase 7, 16.1 nM; in [2], 52.8 nM; at Carbonic anhydrase 2 it was 37.9 nM; on Carbonic anhydrase 1, 197 nM; in [3] it was 76.3 nM. The inhibition constant Ki was 26.1 nM at Carbonic anhydrase 9 and 220 nM on Carbonic anhydrase 4.

On to `C#CCO[P@](=O)(Oc1ccc(S(N)(=O)=O)cc1)c1ccccc1`, for which the Ki on Carbonic anhydrase 12 stood at 17.3 nM; on Carbonic anhydrase 7, 1.1 nM; in series [2], 19.2 nM; on Carbonic anhydrase 2, 0.78 nM; at Carbonic anhydrase 1, 564 nM; in series [3], 108 nM. In addition, the Ki at Carbonic anhydrase 4 was found to be 746 nM. In the series with Mus musculus [1], the outcome was Active.

Consider `COCCOP(=O)(Oc1ccc(S(N)(=O)=O)cc1)c1ccccc1` (racemic), for which the inhibitory constant (Ki) at Carbonic anhydrase 12 amounted to 35.7 nM; at Carbonic anhydrase 7, 25 nM; in [2] it was 67.2 nM; on Carbonic anhydrase 2, 28.5 nM; at Carbonic anhydrase 1, 780 nM; in series [3], 59.3 nM. The results for the inhibition constant Ki on Carbonic anhydrase 9 and at Carbonic anhydrase 4 were 12.1 nM and 1640 nM, respectively.

On to `NS(=O)(=O)c1ccc(OP(=O)(Oc2ccccc2)c2ccccc2)cc1` (racemic), for which the inhibition constant (Ki) on Carbonic anhydrase 12 was 24.6 nM; on Carbonic anhydrase 7, 31.4 nM; in [2], 22.7 nM; on Carbonic anhydrase 2 it was 15.2 nM; at Carbonic anhydrase 1, 971 nM; in [3], 470 nM. Moreover, the figures for the inhibition constant Ki at Carbonic anhydrase 9 and on Carbonic anhydrase 4 were 13.2 nM and 2620 nM, respectively.

`CC(C)OP(=O)(Oc1ccc(S(N)(=O)=O)cc1)c1ccccc1` (racemic): the inhibition constant Ki at Carbonic anhydrase 12 came to 42 nM; on Carbonic anhydrase 7, 6.2 nM; in series [2], 19.8 nM; on Carbonic anhydrase 2, 12.8 nM; on Carbonic anhydrase 1 it was 308 nM; in [3] it was 101 nM. The Ki worked out at 17.5 nM at Carbonic anhydrase 9 and 1200 nM on Carbonic anhydrase 4. The Stability entry in series [4], in [6] and in series [7] was “Stable” in each case. The Activity result in the series on Mus musculus [5] is “Dose-dependent effect”.

Consider `CCSP(=O)(Oc1ccc(S(N)(=O)=O)cc1)c1ccccc1` (racemic), for which the inhibitory constant (Ki) amounted to 34.1 nM at Carbonic anhydrase 12; 41.5 nM on Carbonic anhydrase 7; 96.7 nM in series [2]; 30.2 nM at Carbonic anhydrase 2; 727 nM at Carbonic anhydrase 1; 94.3 nM in [3]. Besides, the inhibition constant (Ki) at Carbonic anhydrase 9 came out at 27 nM; on Carbonic anhydrase 4, 1390 nM.

`NS(=O)(=O)c1ccc(OP(=O)(NCc2ccccc2)c2ccccc2)cc1` (racemic): the inhibition constant Ki stood at 19.7 nM at Carbonic anhydrase 12; 15.4 nM on Carbonic anhydrase 7; 68.7 nM in series [2]; 52.9 nM at Carbonic anhydrase 2; 1710 nM on Carbonic anhydrase 1; 59.1 nM in series [3]. Besides, the inhibition constant (Ki) was 2.6 nM at Carbonic anhydrase 9 and 644 nM at Carbonic anhydrase 4.

Consider `NS(=O)(=O)c1ccc(OP(=O)(Nc2ccccc2)c2ccccc2)cc1` (racemic), for which the inhibition constant (Ki) at Carbonic anhydrase 12 amounted to 20.9 nM; at Carbonic anhydrase 7, 5.5 nM; in [2] it was 24 nM; on Carbonic anhydrase 2, 2.4 nM; on Carbonic anhydrase 1, 818 nM; in series [3], 185 nM. Besides, the Ki on Carbonic anhydrase 9 amounted to 19.6 nM; at Carbonic anhydrase 4, 860 nM. In the series with Mus musculus [8], the outcome was Active. The Stability entry in series [4], in [6] and in [7] was “Stable” throughout.

For the molecule `CCCNP(=O)(Oc1ccc(S(N)(=O)=O)cc1)c1ccccc1` (racemic), the inhibitory constant (Ki) was found to be 17.3 nM at Carbonic anhydrase 12; 20.8 nM at Carbonic anhydrase 7; 33.7 nM in series [2]; 26.2 nM on Carbonic anhydrase 2; 759 nM on Carbonic anhydrase 1; 85.2 nM in series [3]. Further, the inhibitory constant (Ki) was 3.2 nM at Carbonic anhydrase 9 and 1520 nM on Carbonic anhydrase 4.

For the molecule `NS(=O)(=O)c1ccc(OP(=O)(SCc2ccccc2)c2ccccc2)cc1` (racemic), the Ki amounted to 21.3 nM on Carbonic anhydrase 12; 75.5 nM at Carbonic anhydrase 7; 58.4 nM in series [2]; 64.8 nM on Carbonic anhydrase 2; 3260 nM on Carbonic anhydrase 1; 151 nM in series [3]. Besides, the inhibition constant Ki at Carbonic anhydrase 9 came to 25 nM; at Carbonic anhydrase 4, 4460 nM.

Turning to `CCN(CC)P(=O)(Oc1ccc(S(N)(=O)=O)cc1)c1ccccc1` (racemic), the Ki stood at 46.8 nM on Carbonic anhydrase 12; 13.5 nM on Carbonic anhydrase 7; 49.1 nM in [2]; 17.5 nM at Carbonic anhydrase 2; 521 nM on Carbonic anhydrase 1; 107 nM in series [3]. The Ki worked out at 19.5 nM on Carbonic anhydrase 9 and 371 nM on Carbonic anhydrase 4.

In the case of `CCOP(=O)(Oc1ccc(S(N)(=O)=O)cc1)c1ccccc1` (racemic), the Ki came out at 22.4 nM on Carbonic anhydrase 12; 38.2 nM on Carbonic anhydrase 7; 40.1 nM in series [2]; 36.6 nM on Carbonic anhydrase 2; 398 nM on Carbonic anhydrase 1; 143 nM in [3]. In addition, the inhibition constant Ki on Carbonic anhydrase 9 amounted to 18.7 nM; on Carbonic anhydrase 4, 425 nM.

Regarding `COP(=O)(Oc1ccc(S(N)(=O)=O)cc1)c1ccccc1` (racemic), the Ki at Carbonic anhydrase 12 was determined as 47.2 nM; on Carbonic anhydrase 7, 36 nM; in series [2], 24.3 nM; at Carbonic anhydrase 2, 11.4 nM; at Carbonic anhydrase 1, 495 nM; in series [3], 51.7 nM. Also, the values for the Ki at Carbonic anhydrase 9 and at Carbonic anhydrase 4 were 16.2 nM and 259 nM, respectively.

For `NS(=O)(=O)c1ccc(OP(=O)(Sc2ccccc2)c2ccccc2)cc1` (racemic), the inhibition constant (Ki) turned out to be 39.2 nM on Carbonic anhydrase 12; 15.7 nM on Carbonic anhydrase 7; 28.7 nM in series [2]; 34.9 nM on Carbonic anhydrase 2; 1630 nM on Carbonic anhydrase 1; 382 nM in [3]. For the same molecule, the inhibition constant (Ki) at Carbonic anhydrase 9 was determined as 6.6 nM; at Carbonic anhydrase 4, 2630 nM.

On to `CCCCCCCCCCCCSP(=O)(Oc1ccc(S(N)(=O)=O)cc1)c1ccccc1` (racemic), for which the Ki turned out to be 47.8 nM at Carbonic anhydrase 12; 101 nM on Carbonic anhydrase 7; 225 nM in series [2]; 234 nM at Carbonic anhydrase 2; 8350 nM on Carbonic anhydrase 1; 642 nM in series [3]. Also, the Ki worked out at 51.2 nM at Carbonic anhydrase 9 and 4160 nM at Carbonic anhydrase 4.

For `NP(=O)(Oc1ccc(S(N)(=O)=O)cc1)c1ccccc1` (racemic), the inhibitory constant (Ki) on Carbonic anhydrase 12 was found to be 15.4 nM; at Carbonic anhydrase 7, 18.9 nM; in series [2] it was 12.6 nM; at Carbonic anhydrase 2 it was 17.9 nM; at Carbonic anhydrase 1, 195 nM; in series [3] it was 41.3 nM. The Ki was 20.9 nM on Carbonic anhydrase 9 and 292 nM on Carbonic anhydrase 4.

With `CN1CCN(P(=O)(Oc2ccc(S(N)(=O)=O)cc2)c2ccccc2)CC1` (racemic), the Ki on Carbonic anhydrase 12 worked out at 25.3 nM; on Carbonic anhydrase 7, 17 nM; in series [2], 47.3 nM; at Carbonic anhydrase 2, 9.1 nM; at Carbonic anhydrase 1 it was 391 nM; in [3] it was 164 nM. The Ki at Carbonic anhydrase 9 amounted to 61.9 nM; at Carbonic anhydrase 4, 76.9 nM. In the series with Mus musculus [8], the result was Active. For the same molecule, the Stability entry in [4], in series [6] and in [7] was “Stable” throughout. For the same molecule, the solubility entry in [9] is reported as “Soluble”.

Consider `NS(=O)(=O)c1ccc(OP(=O)(c2ccccc2)N2CCOCC2)cc1` (racemic), for which the inhibitory constant (Ki) was determined as 27.6 nM on Carbonic anhydrase 12; 30.5 nM at Carbonic anhydrase 7; 27.4 nM in series [2]; 7.9 nM on Carbonic anhydrase 2; 318 nM on Carbonic anhydrase 1; 43.9 nM in series [3]. Moreover, the inhibitory constant (Ki) at Carbonic anhydrase 9 turned out to be 11.1 nM; on Carbonic anhydrase 4, 120 nM.
